Measured values collected from several papers.
Compare with care: the assays were run in different laboratories. pIC50: −log10 of the molar value.
Observed: cell growth or viability

| SMILES | cell line | method | tested at | time | endpoint | result |
| --- | --- | --- | --- | --- | --- | --- |
| CC[C@@]1(O)C(=O)OCc2c1cc1n(c2=O)Cc2cc3c(CN(C)C)c(O)ccc3nc2-1 | GISTT1 | resazurin |  | 72 h | pIC50 | 7.10 |
| CCc1cc(CN2CCc3cc(OS(N)(=O)=O)c(OC)cc3C2)cc(CC)c1CC | CNSSF-539 | SRB |  |  | GI50 | 916 nM |
| CN(C)c1ccc(C(=C2C=CC(=[N+](C)C)C=C2)c2ccc(N(C)C)cc2)cc1 | GISTT1 | resazurin |  | 72 h | pIC50 | 6.28 |
| O=C1Nc2cc(F)cc(F)c2C(=O)CCc2ccccc21 | L6 |  |  |  | pIC50 | 4.07 |
| CC[C@@]1(O)C(=O)OCc2c1cc1n(c2=O)Cc2cc3ccccc3nc2-1 | CNSSF-539 | SRB |  | 48 h | GI50 | 10 nM |
| N#Cc1ccc2c(c1)CCC(=O)c1ccccc1NC2=O | L6 |  |  |  | pIC50 | 3.82 |
| CC(=O)Nc1cccc(-n2c(=O)n(C3CC3)c(=O)c3c(Nc4ccc(I)cc4F)n(C)c(=O)c(C)c32)c1 | SW1417 | resazurin | 6.25 nM | 72 h | viability | 71.8% |
| Nc1nc(Cl)nc2c1ncn2[C@H]1C[C@H](O)[C@@H](CO)O1 | GISTT1 | resazurin |  | 72 h | pIC50 | < 6.00 |
| O=C1Nc2ccccc2CCCc2ccccc21 | L6 |  |  |  | pIC50 | 3.72 |
| COc1cc(CN2CCc3cc(O)ccc3C2)cc(OC)c1OC | CNSSF-539 | SRB |  |  | GI50 | 36 nM |
| N#Cc1ccc2c(c1)C(=O)CCc1ccccc1C(=O)N2 | L6 |  |  |  | pIC50 | 3.80 |
| Cc1cc2c(cc1N1C(=O)c3cccc4c(CCCO)ccc(c34)C1=O)n(C)c(=O)n2C (racemic) | MDA-MB-453 | resazurin |  |  | GI50 | > 10000 nM |
